In the array DNA melting data of Ke et al. (doi:10.1101/2024.01.08.574731) one finds folding enthalpy and Tm data, which are given here for 36 sequences.

The nature of data set [1]: folding enthalpy; higher = less favourable; fluorescence melt of hairpins on a sequencing array, two-state fit. Conditions: sodium 0.088 M. In outline:
(§1)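 Bootstrapped two-state fits yielded melting temperature and folding enthalpy for library hairpins. Cy3 fluorescence, with annealed Cy3 and quencher oligos, was imaged on a sequenced MiSeq flow cell in 50 mM Na-HEPES pH 8.0, 25 mM NaCl in 2.5 °C steps up to 60 °C, and normalised to pre-quench Cy3 and to control constructs. Four replicates were combined by inverse variance, and fitted temperatures were raised by 9.35 °C to match UV melts.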

Data set [2] can be described thus: melting temperature; fluorescence melt of hairpins on a sequencing array, two-state fit, raised by 9.35 °C to match UV melts. Conditions: sodium 0.088 M. The essentials: as §1

For GGCAGTGGAAACGTTGCC ((((..(....)..)))), in data set [1], the folding enthalpy was -28.9 kcal/mol. For the same sequence, the Tm in data set [2] was found to be 49.1 °C.
Taken in the same sequence, the figures for GGCATACGAAAGTAGGCC (((.(((....))).))) were -47.1 kcal/mol and 63.4 °C.
For GGCATAGCGAAAGCTGCC (((..(((....)))))), in data set [1], the folding enthalpy was -31.4 kcal/mol. Besides, the Tm in data set [2] worked out at 59.2 °C.
On the same counts, the results for GGCATAGGAAACTATGCC (((((((....))))))) are -39.5 kcal/mol and 64.9 °C.
Regarding GGCATCCGAAAGGAGCC (((.(((....)))))), the folding enthalpy in data set [1] is -42.6 kcal/mol. Moreover, the Tm in data set [2] was 55.6 °C.
Turning to GGCATCGAAAGATAAGCC ((((((....)))..))), in data set [1], the folding enthalpy was -27.9 kcal/mol. Also, in data set [2], the Tm is 44.7 °C.
Taken in the same sequence, the figures for GGCATCGAAAGATACGCC ((((((....)))..))) were -24.3 kcal/mol and 42.3 °C.
On the same counts, the results for GGCATCGAAAGATCAGCC ((((((....)))..))) are -25 kcal/mol and 39.2 °C.
On the same counts, the results for GGCATCGAAAGATCCGCC ((((((....)))..))) are -19.2 kcal/mol and 49.3 °C.
As to GGCATCGAAAGATGGCC ((((((....))).))), the folding enthalpy in data set [1] was -20.1 kcal/mol. For the same sequence, in data set [2], the Tm came out at 58.4 °C.
Taken in the same sequence, the figures for GGCATCGAAAGATTAGCC ((((((....)))..))) were -28.2 kcal/mol and 43.7 °C.
GGCATCGGAAACGATACC ((.((((....)))).)): the folding enthalpy in data set [1] is -27.1 kcal/mol. For the same sequence, the Tm in data set [2] was found to be 45.6 °C.
In the case of GGCATCGGAAACGATGTC (.(((((....))))).), the folding enthalpy in data set [1] is -42.1 kcal/mol. In addition, the Tm in data set [2] stood at 55.9 °C.
As to GGCATCGGAAACGGTGTC (.((.((....)).)).), in data set [1], the folding enthalpy is -25.7 kcal/mol. Also, the Tm in data set [2] was 44.8 °C.
Turning to GGCATGGGAAACCATACC ((.((((....)))).)), the folding enthalpy in data set [1] is -26.2 kcal/mol. The Tm in data set [2] is 41 °C.
In the case of GGCATTCGAAAGAAAGCC (((.(((....))).))), in data set [1], the folding enthalpy is -40.4 kcal/mol. The Tm in data set [2] worked out at 50.5 °C.
Taken in the same sequence, the figures for GGCATTCGAAAGAAGGCC (((.(((....))).))) were -41.7 kcal/mol and 60.4 °C.
On the same counts, the results for GGCCAAACGAAAGTTGCC (((..(((....)))))) are -22.6 kcal/mol and 44 °C.
In the case of GGCCAAGGAAACCTGGCC (((((.(....).))))), in data set [1], the folding enthalpy is -42.3 kcal/mol. The Tm in data set [2] is 57.3 °C.
For GGCCACCCGAAAGGGGCC (((..(((....)))))), in data set [1], the folding enthalpy is -23.2 kcal/mol. Moreover, the Tm in data set [2] worked out at 61.3 °C.
On the same counts, the results for GGCCACGAAAGTGGCGCC ((((((....)))..))) are -7.19 kcal/mol and 65.5 °C.
On to GGCCACGAAAGTGTGCC ((((((....))).))), for which the folding enthalpy in data set [1] was -25.9 kcal/mol. Also, the Tm in data set [2] was 64 °C.
Turning to GGCCACGCGAAAGCGGCC (((..(((....)))))), in data set [1], the folding enthalpy is -19 kcal/mol. Further, the Tm in data set [2] worked out at 62.5 °C.
Taken in the same sequence, the figures for GGCCAGCGAAAGCTGCC (((.(((....)))))) were -16 kcal/mol and 60 °C.
Take GGCCAGCGAAAGCTTGCC (((.(((....))).))): the folding enthalpy in data set [1] was -50.7 kcal/mol. For the same sequence, the Tm in data set [2] worked out at 55.5 °C.
On the same counts, the results for GGCCAGGCGAAAGCCGCC (((..(((....)))))) are -13.9 kcal/mol and 58.4 °C.
Taken in the same sequence, the figures for GGCCAGGGAAACCCGGCC ((((.((....)).)))) were -40.9 kcal/mol and 62.1 °C.
As to GGCCATCGAAAGATCGCC (((.(((....))).))), in data set [1], the folding enthalpy is -33.6 kcal/mol. In data set [2], the Tm came to 46.8 °C.
Regarding GGCCATGGAAACATAGCC (((.(((....))).))), in data set [1], the folding enthalpy was -31.5 kcal/mol. Besides, in data set [2], the Tm is 40.8 °C.
As for GGCCATGGAAACATGGTC (.(((((....))))).), in data set [1], the folding enthalpy was -36.2 kcal/mol. Moreover, the Tm in data set [2] was 54.9 °C.
Taken in the same sequence, the figures for GGCCCAGGAAACCGAGCC (((.(.(....).).))) were -15.7 kcal/mol and 36.9 °C.
Turning to GGCCCAGGAAACTGAGCC (((.(((....))).))), the folding enthalpy in data set [1] was -32.4 kcal/mol. Besides, in data set [2], the Tm is 49 °C.
For GGCCCCGAAAGGGAAGCC ((((((....)))..))), the folding enthalpy in data set [1] was -28.2 kcal/mol. Further, the Tm in data set [2] came out at 55.4 °C.
Take GGCCCCGAAAGGGCGCC ((((((....))).))): in data set [1], the folding enthalpy was -18.5 kcal/mol. Also, the Tm in data set [2] is 68.6 °C.
Taken in the same sequence, the figures for GGCCCCGAAAGGGCGGCC ((((((....)))..))) were -16.9 kcal/mol and 64.7 °C.
On to GGCCCCGAAAGGGTGGCC ((((((....)))..))), for which the folding enthalpy in data set [1] is -22.7 kcal/mol. Also, the Tm in data set [2] was determined as 61.6 °C.
